An excerpt weighted towards active compounds, which were near 3% of everything screened.
S1P3 ag: activates the human S1P3 receptor; activation, % at 4.5 µM; Q99500; AID 373; 0.1% of 60,000 active; S1P3 NFAT-BLA reporter cells, agonism, FRET ratio; relative to 1 µM S1P, basal subtracted;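 active means activation above the screen-wide mean plus 3 SD, cut at about 4.5% in these data, passing the limit was not always enough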
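Material: Human S1P3 NFAT-BLA reporter CHO cells | Incubation: Overnight plating, 4 h compound 37 °C, 2 h substrate RT | Signal: FRET β-lactamase substrate fluorescence, excitation 405 nm, 460/535 nm emission ratio, background-subtracted | Compound: 4.5 µM final, single dose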
S1P1 ag-PAM: activates or potentiates agonism at human S1P1 receptor; S1P1 CRE-bla cells, forskolin, beta-lactamase FRET, potentiator mode; S1P1 agonist co-added at EC20, 2 nM; 100% = saturating reference agonist, 0% = basal; AID 449; P21453; activation, % at 9.5 µM; 0.57% of 56,000 active;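 active means activation above a cutoff set at the mean activation of all tested compounds plus 3 SD, cut at about 54% in these data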;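 further: forskolin at 4 µM as EC80 and the EC20 agonist is SEW2871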
Target sequence (P21453 whole entry, looked up): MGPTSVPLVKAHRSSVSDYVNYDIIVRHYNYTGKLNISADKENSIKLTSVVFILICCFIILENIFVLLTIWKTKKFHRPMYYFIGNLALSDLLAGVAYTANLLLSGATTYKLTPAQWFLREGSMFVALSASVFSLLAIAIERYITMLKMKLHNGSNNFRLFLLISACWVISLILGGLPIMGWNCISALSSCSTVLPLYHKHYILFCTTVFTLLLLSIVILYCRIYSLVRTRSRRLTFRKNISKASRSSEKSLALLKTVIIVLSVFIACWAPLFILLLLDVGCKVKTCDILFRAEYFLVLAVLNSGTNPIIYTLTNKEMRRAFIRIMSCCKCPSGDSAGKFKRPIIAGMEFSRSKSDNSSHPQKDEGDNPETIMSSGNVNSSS
HTR1E antagonist: blocks the human 5-HT1E serotonin receptor. inhibition, % at 6 µM. 0.99% of 65,000 active. AID 571. CHO 5-HT1E Ga15 NFAT-bla reporter, FRET, antagonist. P28566;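 active means inhibition above a set limit, the mean inhibition across every tested compound plus 3 SD, cut at about 29% in these data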;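 further: signal is the 460 over 535 nm emission ratio of beta-lactamase substrate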
5HT1a ag: agonists of human 5-HT1a serotonin receptor; AID 567; CHO 5-HT1a Ga15 NFAT-bla reporter, FRET ratio; 0% basal, 100% maximal reference agonist; P08908; activation, % at 10 µM; 0.56% of 65,000 active;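 active means activation above the screen-wide mean activation plus 3 SD, cut at about 19% in these data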
5HT1E ag: activates the human 5-HT1E serotonin receptor | 0.69% of 65,000 active | AID 574 | activation, % at 6 µM | CHO 5-HT1E Ga15 NFAT-bla reporter, FRET; 0% DMSO wells, 100% control agonist wells | P28566;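 active means activation above a set limit, the screen-wide mean activation plus 3 SD, cut at about 8.5% in these data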
5HT1a antag: 5-HT1a (human) receptor antagonism | CHO 5-HT1a Ga15 NFAT-bla reporter, antagonist mode | inhibition, % at 10 µM | 0.68% of 62,000 active | AID 612;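 active means inhibition above the mean of all tested compounds plus 3 SD, cut at about 43% in these data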;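 further: receptor stimulated by 5-CT agonist at 100 nM near EC80; beta-lactamase reporter measured by ratiometric fluorescence of a cleavable substrate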
Large screens that a line does not name were inactive.

COc1cccc(Cn2nnc(C(=O)NCc3ccc(F)cc3)c2N)c1	HTR1E antagonist 32
CCOC(=O)c1c(C)[nH]c(C(=O)COC(=O)c2oc3ccc(OC)cc3c2C)c1C	5HT1E ag 35.0
O=C(Nc1nccs1)c1ccc(S(=O)(=O)NCC2CCCCC2)cc1	S1P1 ag-PAM 53
CCN(C(=O)c1ccc(C(C)(C)C)cc1)c1nnc(Cn2nnc3ccccc32)s1	S1P1 ag-PAM 130
COc1cccc(-c2cc(C(F)(F)F)nc(N3CCN(c4ccccc4)CC3)n2)c1	none (no result: S1P3 ag, S1P1 ag-PAM)
COc1cccc(NC(=O)CSc2nc3n[nH]c(C)c3c(=N)n2-c2cccc(OC)c2)c1	HTR1E antagonist 33
CC1=CCC2C(=O)N(c3ccc(Br)cc3C)C(=O)C2C1 (configuration not stated)	none
CCCCn1c(NC(=O)c2ccc(F)cc2)c(C#N)c2nc3ccccc3nc21	S1P3 ag 4.7, 5HT1a ag 29, 5HT1E ag 9.1
CCOC(=O)c1oc2ccccc2c1NC(=O)c1ccccc1OC	HTR1E antagonist 47, 5HT1a antag 49
O=C(CN1CCC(C(=O)c2ccc(Cl)cc2)CC1)Nc1ccc2c(c1)OCCO2	none
Cc1nc(SCC(=O)N2CCC(C(N)=O)CC2)n[nH]1	none
CCN(CC)C(=O)CSc1nc2ccccc2c(=O)n1CC1CCCCC1	HTR1E antagonist 37 (no result: 5HT1a antag)
CCc1nc(N)c(C#N)c(-c2ccncc2)c1C	none
N=c1c(C(=O)NC2CCCC2)cc2c(=O)n3ccccc3nc2n1CCN1CCOCC1	5HT1E ag 17.8 (no result: S1P3 ag, S1P1 ag-PAM)
CCn1cc(Br)c(C(=O)Nc2ccc(F)c(Cl)c2)n1	none (no result: S1P1 ag-PAM)
Cn1c(=O)oc2cc(S(=O)(=O)NCCN3CCN(c4ccccc4F)CC3)ccc21	5HT1a antag 57
O=C(c1ccccc1)c1ccc(OCC(O)CN2CCCCC2)cc1 (configuration not stated)	none (no result: S1P1 ag-PAM)
O=C(COc1ccc(F)cc1Br)N1CCc2ccccc21	none
Oc1c(CN2CCCCC2)cc(COCc2ccccc2)c2cccnc12	HTR1E antagonist 48
O=C(c1ccccc1)N(CCN1CCOCC1)C1(C(=O)Nc2ccccc2)CCCCC1	none
CCC(=O)N1CCc2cc(S(=O)(=O)N3CCN(C(=O)c4ccco4)CC3)ccc21	none (no result: S1P3 ag, S1P1 ag-PAM)
CCOC(=O)c1nnn(-c2nonc2N)c1COc1cc(C)c(Cl)c(C)c1	5HT1a antag 49
O=C(OC1CCOC1=O)c1ccc2ncsc2c1 (configuration not stated)	none
O=S(=O)(c1ccc(S(=O)(=O)N(Cc2ccco2)Cc2ccccc2Cl)cc1)N1CCCC1	none
CCn1c(SCC(=O)O)nc2sc3c(c2c1=O)CCC3	none (no result: 5HT1a antag)
CC(C)c1cc(C(=O)N2CCN(C(c3ccccc3)c3ccccc3)CC2)no1	S1P1 ag-PAM 76
COc1ccc(C(=S)N2CCCC2)cc1C	none
Cc1cc(C(=O)CSc2nnnn2-c2ccc(O)cc2)c(C)n1Cc1ccc2c(c1)OCO2	S1P1 ag-PAM 61.3
COc1ccc(OC)c(C(=O)CN2C(=O)NC(C)(c3ccccc3)C2=O)c1 (configuration not stated)	5HT1a ag 161
COCCCn1c(=N)c(C(=O)NCC2CCCO2)cc2c(=O)n3ccccc3nc21 (configuration not stated)	5HT1a ag 21.1
CCC(O)CNc1nc(-n2nc(C)cc2C)nc2sc3c(c12)CCCC3 (configuration not stated)	none
Oc1c(CN2CCN(c3ccccn3)CC2)cc(Cl)c2cccnc12	HTR1E antagonist 54, 5HT1a antag 54
CC(NC(=O)Nc1nnc(C(F)(F)F)s1)N1C(=O)C2C3C=CC(C3)C2C1=O (configuration not stated)	none
CC1(C)CC(=O)C2=C(C1)NC(SCC(=O)Nc1ccccc1)=C(C#N)C21CCCCC1	none
Cc1c(C(=O)NCC(C)C)sc2nc(-c3ccc(F)cc3)cn12	none
CC1(C)CC(=O)C2=C(C1)Nc1ccccc1NC2c1nc2ccccc2[nH]1 (configuration not stated)	HTR1E antagonist 34
Fc1ccccc1COc1ccc(/C=N/n2cnnc2)cc1	S1P1 ag-PAM 88
Nc1nonc1C(=O)NCCNCc1cc(Br)ccc1OCc1ccc(F)cc1	S1P1 ag-PAM 93, 5HT1a antag 49
O=C(Oc1ccc2ccccc2c1)c1ccco1	none
CC1=CC(C)(C)Nc2ccc(OC(=O)c3cccnc3)cc21	S1P1 ag-PAM 64, HTR1E antagonist 30
CN(C)S(=O)(=O)c1ccc(S(=O)(=O)N(Cc2ccco2)Cc2ccccc2Cl)cc1	HTR1E antagonist 32
CC(=O)N1CCc2cc(C(=O)CN3CCN(c4cccc(Cl)c4)CC3)ccc21	5HT1E ag 26
O=C(c1cnn2c1NC(c1ccco1)CC2C(F)(F)F)N1CCN(c2cccc(Cl)c2)CC1 (configuration not stated)	none
CCNc1nc(Oc2ccc(C(=O)OCC)cc2)nc(SC)n1	none (no result: S1P3 ag, S1P1 ag-PAM)
OCCN1CCN(Cc2cccc(Oc3ccc(Cl)cc3)c2)CC1	5HT1E ag 10
CSc1ncccc1C(=O)OCc1ccccc1	none
O=C(Nc1ccc(Cl)cc1)N1CC=CCC1	none
O=C1CCCC(O)=C1C=Nc1ccc(O)cc1	5HT1a antag 43
Cc1ccc(C(C)C)c(OCc2ccc(-c3nnco3)cc2)c1	S1P1 ag-PAM 98
Oc1ccc(COCc2ccccc2)c2cccnc12	HTR1E antagonist 47
CC(C)COC(=O)NCCCOC(=O)Nc1ccccc1	5HT1a ag 224
CCN(CC)S(=O)(=O)c1ccc(Nc2cc(C)nc3ncnn23)cc1	none
Cc1sc2nc(C3CC3)nc(NCCNS(C)(=O)=O)c2c1C	HTR1E antagonist 38.8
COc1ccc(-c2[nH]ncc2-c2ccc3c(c2)OCCO3)c(O)c1	S1P1 ag-PAM 91, 5HT1a antag 44
Cc1ccc2[nH]c(=O)c(CN(Cc3cccnc3)Cc3nnnn3CCN3CCOCC3)cc2c1	none
COc1cc2[nH]c3c(N4CCN(c5ccccn5)CC4)ncnc3c2cc1OC	none
